INS promoter act: TRM-6 insulin promoter activation; activation, % at 2 µM; 0.81% of 130,000 active; TRM-6 cells, insulin promoter eGFP reporter, imaging; plate-scaled: unstimulated 0, stimulated control 100;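 active means activation at 2 µM above a set limit, confirmed on inspection of the cell images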;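 further: share of cells whose green reporter signal exceeds an intensity cutoff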
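material = TRM-6 human fetal islet cells, insulin promoter–eGFP reporter | input = 1,000 TRM-6 cells seeded per well | benchmarks = stimulated versus unstimulated wells as plate controls | measured by = automated fluorescence imaging of paraformaldehyde-fixed, Hoechst-counterstained cells, green channel | schedule = compound exposure 48 h, 37 °C | reagent = tamoxifen at 0.75 µM added at seeding for reporter induction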
* marks the source's active call; other numbers are inactive results. This excerpt belongs to a sample that is enriched for hits.

SMILES | INS promoter act
CCOc1ccc(N(Cc2ccccc2F)C2=NC3CS(=O)(=O)CC3S2)cc1 (centres undefined) | -72.7
CCN(c1ccc(N=Cc2c(O)n(Cc3ccc(OC)cc3)c(=O)c3ccccc23)cc1)C(C)C | 471.4*
CC(=O)c1cc2c(cc1NC(=O)CN1CCCCC1C)OCO2 (centres undefined) | -3.4
Cc1ccc(C(=O)Nc2cccc(C(=O)O)c2)cc1S(=O)(=O)N1CCCCC1 | 0.0
O=C(/C=C/c1c(Cl)cccc1Cl)n1cccn1 | 0.0
COc1ccc(CNC(=O)CSc2nc3[nH]ncc3c(=O)n2-c2ccccc2Br)cc1 | 2.7
CC(C)(CO)NC(=O)C(c1ccccc1)c1ccccc1 | 406.3*
FC(F)(F)c1cc(-c2ccccc2)nc(N2CCOCC2)n1 | -2.9
COc1ccc(OC)c(CN2CCCC(CO)C2)c1 (centres undefined) | 0.0
CCOC(=O)/C(C#N)=C\c1cc(C)n(-c2ccccc2)c1C | 0.0
CCOc1ccc(/C=N/Nc2nc(N3CCCC3)nc(N3CCCC3)n2)cc1OC | -5.7
CCCCc1ccc(C2C(C#N)=C(N)SC(N)=C2C#N)s1 | 275.0*
CC(Oc1ccc(Cl)cc1Cl)c1ccn[nH]1 (centres undefined) | 305.7*
CC1CCN(C(=O)CSc2nnc(Cc3cccn3C)n2-c2ccc(F)cc2)CC1 | -71.4
Cc1nc(N2CCN(S(=O)(=O)c3ccccc3)CC2)c2c3c(sc2n1)CC(C)CC3 (centres undefined) | 0.0
O=S(=O)(Nc1ccc2c(c1)OCCO2)c1ccc2oc3ccccc3c2c1 | 346.7
CC1=CCC2C(=O)N(c3ccc(C(=O)N4CCCCCC4)cc3)C(=O)C2C1 (centres undefined) | -4.2
COc1ccc(-c2nnn(Cc3ccccc3F)n2)cc1 | 521.4*
Cc1ccccc1NC(=O)C(C)O/N=C/c1cccc([N+](=O)[O-])c1 (centres undefined) | 2.7
CSc1ccc(S(=O)(=O)Nc2ccc(F)cc2)cc1 | 420.0*
Cc1cccc(C(=O)/C=C2/c3ccccc3CC(C)(C)N2C)c1 | 4.5
CCN(CC)C(=O)c1ccc(C)c(Br)c1 | 356.3
COc1ccc(/C(N)=N/OC(=O)Oc2ccccc2)cc1OC | -1.5
O=C(CCN1CCN(Cc2ccccc2)CC1)Nc1ccccc1Cl | -2.9
C/C(=N/OC(=O)c1ccc(F)cc1)c1ccc(C)cc1 | 0.0
SMILES | INS promoter act
CCOc1ccc(NC(=O)c2cccc(OC(=S)N3CCOCC3)c2)cc1 | -7.1
Cc1cccc(Sc2c(C=O)c3ccccc3n2C)c1 | 3.6
COc1ccccc1-c1noc(-c2ccccc2C(=O)Nc2ccccc2)n1 | -71.4
COc1ccc(COc2ccc(C3C(S(=O)(=O)c4ccccc4)CON3C)cc2OC)cc1 (centres undefined) | 0.0
O=C(CSc1nc2ccccc2s1)N/N=C/c1ccc(C(=O)O)cc1 | 161.1*
CC1(C)OC(c2ccccc2)=C/C(=C/C=N/NC(=O)c2ccncc2)O1 | 7.7
OCCNc1c2ccccc2nc2c(F)c(F)c(F)c(F)c12 | 180.6
CCn1ncc(CN2CCCC(CNC(=O)c3ccc(F)cc3)C2)c1C (centres undefined) | 4.3
COc1ccc(OC)c(C(=O)CSc2nnc(Cc3cccs3)n2CCc2ccccc2)c1 | -2.8
N#Cc1c(Sc2ncc(C(F)(F)F)cc2Cl)nsc1C/C=N\OCc1ccccc1Br | 3.2
COc1ccc(C(=O)OC/C(O)=C(\C#N)c2nc3ccccc3[nH]2)cc1S(=O)(=O)N1CCOCC1 | -7.7
CCCN(CCC)C1=N/C(=C\c2ccco2)C(=O)N1c1ccccc1 | 0.0
O=S(=O)(NCCc1cn2ccccc2n1)c1ccc2c(c1)CCCC2 | 197.6
CCc1nnc(NC(=O)C2COc3ccccc3O2)s1 (centres undefined) | -5.4
O=C(COc1ccc(C(=O)c2ccccc2)cc1)NCC(=O)Nc1ccccc1Br | 2.7
O=C(c1ccc(Cl)c([N+](=O)[O-])c1)N1CCN(Cc2ccc3c(c2)OCO3)CC1 | 121.4
Cc1ccc(S(=O)(=O)Nc2ccccc2C(N)=O)cc1 | 402.7*
Cc1nn(-c2ccc(C(=O)O)cc2)c(C)c1Oc1ccccc1O | 8.1
COc1ccc(Cl)cc1N(CC(=O)Nc1ccccc1SC)S(C)(=O)=O | 128.6
COc1cc2c(cc1NC(=O)CCCN1C(=O)CCC1=O)oc1ccccc12 | 506.3*
CCOC(=O)c1nn(-c2ccccc2)c2nnc(Cc3ccccc3)c(=O)n12 | -7.7
Cc1ccc(OCC(=O)Nc2ccc(S(=O)(=O)N3CCN(C)CC3)cc2)cc1 | 405.6*
Cc1ccc(C)c(NC(=O)Cn2nnc(-c3ccc(N4CCOCC4)cc3)n2)c1 | 0.0
CC(C)(C)c1nc2ccccc2[nH]1 | -79.7
CC12CCC(C(=O)N3CCc4ccccc43)(CC1=O)C2(C)C (centres undefined) | 513.8*
SMILES | INS promoter act
CCn1c(SCC(=O)NC(=O)NC(C)(C)C)nc2ccccc21 | 129.4*
CC1CCN(C(=O)C2CCN(CC(C)c3ccccc3)CC2)CC1 (centres undefined) | 368.4
O=C(CN1CCN(S(=O)(=O)c2ccc(Br)cc2)CC1)Nc1ccc(F)cc1F | 136.4*
O=C(CN(C(=O)CSc1nc2ccccc2o1)c1ccccc1F)NC1CCCCC1 | -2.7
O=C(c1csc2c1CCCC2)N1CCN(c2cccc(C(F)(F)F)c2)CC1 | -9.4
Cc1ccc(S(=O)(=O)N(C)c2c(C)ccc(S(N)(=O)=O)c2C)cc1 | 0.0
Cn1nc(C(=O)Nc2ccc(S(=O)(=O)N3CCCCC3)cc2)ccc1=O | -7.1
Cc1cccc(OCc2n[nH]c(=S)n2C2CCCCC2)c1 | -75.0
Cc1c(Cl)c([N+](=O)[O-])nn1CC(=O)NC12CC3CC(CC(C3)C1)C2 | 4.2
Cc1ccc(OCC(=O)N2c3ccccc3CC2C)c([N+](=O)[O-])n1 (centres undefined) | -7.1
CN(C)c1nc(SCc2ccc(Cl)cc2)nc2c1CCCC2 | 3.1
O=c1c(-c2ccco2)[n+]([O-])c2ccccc2n1OCc1ccccn1 | -5.3
CS(=O)(=O)N(CCc1ccccc1)CC(=O)N1CCc2ccccc2C1 | -20.7
O=C1NCCN1Cc1cccc(Cl)c1 | 0.0
Cc1ccc(-c2ccc(CCC(=O)O)n2CC(=O)O)cc1 | -3.6
C=CCNC(=O)c1ccccc1NC(=O)C1COc2ccccc2O1 (centres undefined) | 471.4*
Cc1ccc(S(=O)(=O)Nc2cc(Cl)c(O)cc2C)cc1 | 9.3
COc1ccc(C(=O)NC(=S)Nc2ccccc2N2CCOCC2)cc1Br | -1.6
COc1cccc(CC(NC(C)=O)C(=O)NC2CCN(S(=O)(=O)c3ccc4ccccc4c3)CC2)c1 (centres undefined) | 8.6
CC(C)(C)OC(=O)N1CCC(C(=O)N[C@@H](Cc2ccccc2)C(=O)O)CC1 | -2.8
Cc1cc(C)c(S(=O)(=O)N2CCOC2CNC(=O)C(=O)NCCc2c[nH]c3ccccc23)c(C)c1 (centres undefined) | 309.8*
N#C/C(=N\Nc1ccccc1[N+](=O)[O-])C(=N)N1CCCCC1 | 0.0
N/C(=N\OC(=O)Oc1ccccc1)c1ccc(Br)cc1 | 492.9*
O=C(Nc1ccc(S(=O)(=O)N2CCCCC2)cc1)c1ccncc1 | 8.3
CC(C)Cn1c(-c2ccc(Br)o2)n[nH]c1=S | -3.3
Cn1c(Cn2c(=O)sc3ccccc32)nnc1SCC(=O)Nc1ccccc1 | 12.5
COc1ccc(CNn2c(-c3ccccc3F)nc3ccccc3c2=O)cc1OC | 7.1
O=C(O)CCC(=O)NNC(=O)CCC(=O)NCc1ccccc1 | 0.0
O=S(=O)(c1cccc(-c2nnc3n2CCCCC3)c1)N1CCCC1 | 0.0
CCCn1cc(NC(=O)c2cc3n(n2)C(C(F)(F)F)CC(c2ccccc2)N3)cn1 (centres undefined) | 431.3*

Screening data from PubChem BioAssay.
